Mdm2-MdmX inh – human Mdm2/MdmX binding inhibition; O15151+Q00987; SaOS-2 split-luciferase Mdm2/MdmX complementation, luminescence; inhibition, % at 8 µM; hit rate 3% among 330,000;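 active = inhibition of at least 50% at 8 µM in the primary screen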
Target sequence (O15151 whole entry, looked up): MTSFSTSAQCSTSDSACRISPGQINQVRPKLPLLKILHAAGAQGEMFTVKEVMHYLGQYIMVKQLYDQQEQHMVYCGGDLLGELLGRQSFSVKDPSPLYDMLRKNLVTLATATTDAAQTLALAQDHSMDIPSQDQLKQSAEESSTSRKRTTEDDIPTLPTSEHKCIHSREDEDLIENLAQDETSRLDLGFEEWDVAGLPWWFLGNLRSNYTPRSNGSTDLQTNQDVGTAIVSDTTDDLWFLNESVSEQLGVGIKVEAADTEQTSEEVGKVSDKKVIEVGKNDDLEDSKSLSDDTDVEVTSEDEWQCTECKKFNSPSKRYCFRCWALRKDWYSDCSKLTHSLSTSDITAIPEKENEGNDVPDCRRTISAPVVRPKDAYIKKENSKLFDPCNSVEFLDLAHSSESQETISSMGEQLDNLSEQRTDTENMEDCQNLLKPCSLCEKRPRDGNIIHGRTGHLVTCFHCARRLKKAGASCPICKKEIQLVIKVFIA
Target sequence (Q00987 whole entry, looked up): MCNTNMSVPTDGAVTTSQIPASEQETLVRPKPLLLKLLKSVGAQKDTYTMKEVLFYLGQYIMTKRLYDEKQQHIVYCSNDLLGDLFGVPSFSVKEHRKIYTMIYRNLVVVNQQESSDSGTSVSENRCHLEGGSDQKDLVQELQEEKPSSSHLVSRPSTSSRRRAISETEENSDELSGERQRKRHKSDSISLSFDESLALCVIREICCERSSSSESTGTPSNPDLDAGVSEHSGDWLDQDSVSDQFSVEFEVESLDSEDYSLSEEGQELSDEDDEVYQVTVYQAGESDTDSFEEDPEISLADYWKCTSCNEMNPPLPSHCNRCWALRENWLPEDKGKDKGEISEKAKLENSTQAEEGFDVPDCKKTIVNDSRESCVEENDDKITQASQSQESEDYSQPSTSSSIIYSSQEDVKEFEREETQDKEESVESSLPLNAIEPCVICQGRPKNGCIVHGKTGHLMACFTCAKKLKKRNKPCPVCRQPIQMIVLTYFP
T cruzi repl – blocks replication of Trypanosoma cruzi | T. cruzi beta-gal in NIH3T3, luminescence, 90 h | hit rate 1.4% among 300,000 | inhibition, % (test concentration not listed);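 active = mean inhibition across valid replicates above about 55%, limit read from the data; inconclusive = mean below that limit but half or more replicates reach it; inactive = mean below it, under half of replicates reach it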;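 also: signal also drops with host cell toxicity which is not excluded here; higher percent means less beta-gal luminescence so fewer parasites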
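System: Mouse NIH/3T3 fibroblasts infected with β-gal-expressing T. cruzi Tulahuen C4 | Quantity: NIH/3T3 cells, 5,000 per well | Reagent: 5000 reporter trypomastigotes per well | Dosing: Compound pinned at 50 nL/well, DMSO | Schedule: 3 h host attachment, then at least 90 h co-culture | Detection: GalScreen luminescence, 60 min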
CSC inhib – blocks cancer stem cells; inhibition, % at 7.5 µM; cancer stem cell-like cells viability, luminescence; hit rate 1.1% among 300,000; in the data active = inhibition above about 75%; inconclusive = no clear call, values can overlap the other calls; tested in HMLE shEcad cells
L major viab – inhibitors of Leishmania major promastigote growth. hit rate 9% among 200,000. inhibition, % at 10 µM. Leishmania major promastigotes, resazurin fluorescence viability; in the data active = inhibition above about 50%;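 also: promastigotes grown with compound for 44 hours at 28 °C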
Beta apoptosis – blocks beta cell apoptosis; INS-1E cytokine-induced death, ATP luminescence, 48 h; percent of positive-control rescue, neutral wells zero; protection from apoptosis, % (test concentration not listed); hit rate 0.8% among 300,000; AID 435005;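 active = Every replicate reaches about 75%, or at least half do and their mean reaches it too, limit read from the data; inconclusive = At least half of replicates reach the limit but their mean does not; inactive = Under half of replicates reach the limit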;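 also: higher means more ATP so stronger rescue from cytokine killing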
SKKanGAS inh – inhibitors of SKKanGAS S. pyogenes growth in kanamycin (SK-promoter or general growth effect) | inhibition, % at 7.5 µM | AID 1662 | BacTiter-Glo, 6 h | hit rate 1.3% among 300,000;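 active = mean replicate score, as percent of positive control median, at least 50; inconclusive = mean below 50 but one replicate at or above 50; inactive = mean and every replicate below 50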;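 also: strain carries kanamycin resistance gene driven by streptokinase promoter and grows in 40 µg/ml kanamycin; loss of luminescence reflects streptokinase promoter inhibition or plain growth inhibition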
Mdm2-MdmX conf – human Mdm2/MdmX binding inhibition, confirmed. shares compounds with Mdm2-MdmX inh. luminescent assay. inhibition, % at 8 µM. hit rate 55% among 10,000. AID 489028; in the data active = inhibition above about 40%
FLuc counter – inhibits full-length luciferase, flagging false Mdm2/MdmX hits; shares compounds with Mdm2-MdmX inh; SaOS-2 full-length luciferase counterscreen, luminescence; inhibition, % at 8 µM; hit rate 77% among 6,200; AID 504607;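 active = mean inhibition at 8 µM reaching about 37%, which flags the compound as non-specific, limit read from the data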;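 also: p53-null SaOS-2 cells with luciferase driven by a doxycycline-inducible promoter; compound on cells about two nights before reading with doxycycline added after day one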
Numbers stand for hits; – = inactive; ? = inconclusive; · = not tested or not shown. An excerpt weighted towards active compounds, which were near 9.4% of everything screened.

SMILES	Mdm2-MdmX inh	T cruzi repl	CSC inhib	L major viab	Beta apoptosis	SKKanGAS inh	Mdm2-MdmX conf	others
CC(=O)c1ccc(N2CCN(C(=O)c3cc(-c4ccncc4)nc4ccc(Br)cc34)CC2)cc1	57.8	–	–	·	–	–	–	FLuc counter=104.9
N#CC1CC(c2ccccc2)=NN1c1ccccc1[N+](=O)[O-] (stereo not given)	–	–	–	–	–	–	·
COc1ccccc1NC(=O)Cn1nnc(-c2ccccc2NC(=O)c2cnccn2)n1	52	–	–	–	–	–	–
N#C/C(=C\c1ccccc1[N+](=O)[O-])C(=O)NCc1ccccc1	–	–	–	·	–	–	·
Cc1cc(C)n(-c2ccc(C(=O)N3CC(C)OC(C)C3)cc2)n1 (stereo not given)	–	–	–	–	–	–	·
COC(=O)c1cc2sccc2n1Cc1nc(-c2ccc(Cl)cc2)oc1C	51	–	–	–	–	–	–
CCOC(=O)c1c(C)[nH]c(C)c1C(=O)COC(=O)C1CC(=O)N(CCc2ccccc2)C1 (stereo not given)	–	·	–	·	–	·	·
CC1CCN(C(=O)CN2C(=O)C(C)(C)Oc3ccc(C(=O)NC(C)C)cc32)CC1	–	–	–	·	–	–	·
CCN1C(=O)[C@@H]2[C@@H](c3ccc(-c4ccc(Cl)c(Cl)c4)c(OC)c3)N3CCCC[C@@]3(C(=O)OC)[C@@H]2C1=O	53	–	–	·	–	–	–
CC(Oc1ccccc1)C(=O)Nc1ccc(C(N)=O)cc1 (stereo not given)	–	–	·	–	–	–	·
CCOc1ccccc1C1C2=C(COC2=O)Nc2cc3c(cc21)OCO3 (stereo not given)	69	–	–	–	–	–	57	FLuc counter=65
O=C(Oc1c(-c2ccccc2)oc2ccccc2c1=O)c1ccccc1	85	–	–	–	–	–	61	FLuc counter=–
COc1ccc(NS(=O)(=O)c2ccc3nc(COc4ccc5ccccc5c4)[nH]c3c2)cc1	–	–	–	–	–	–	·
Cn1c(SCC(=O)Nc2nncs2)nnc1C1CC1	–	–	–	·	·	–	·
O=c1cc(-c2ccccc2)nc(SCc2ccc(Cl)cc2)[nH]1	–	–	–	–	–	–	·
O=[N+]([O-])c1ccc(OCCCCN2CCc3ccccc3C2)cc1	–	–	–	·	–	–	·
CC(=O)c1nccs1	–	·	–	·	–	·	·
COc1ccc(C=O)cc1CSc1ncccc1C(=O)O	–	–	–	·	–	–	·
COC(=O)c1cccc(NC(=O)Nc2ccc(Cl)c(Cl)c2)c1	80	55	97	87	82	–	80	FLuc counter=40
OC(CNCCc1ccccc1)COc1ccc(OCC(O)CNCCc2ccccc2)cc1 (stereo not given)	99	–	–	·	–	–	76	FLuc counter=47
O=C(c1ccc(Cn2c(=O)[nH]c3ccsc3c2=O)cc1)N1CCN(c2ccccc2)CC1	–	–	–	–	–	–	·
COc1ccc(S(=O)(=O)N2CCCC2CNC(=O)C(=O)Nc2cccc(F)c2)cc1 (stereo not given)	–	–	–	·	–	–	·
COc1ccc(C)c2sc(N(CCN(C)C)C(=O)c3cccc(N4C(=O)CCC4=O)c3)nc12	–	–	–	·	·	–	·
COc1ccc2[nH]c3c4c(ccc3c2c1)C(=O)C=CC4=O	75	·	·	·	·	·	80	FLuc counter=–
Cc1ccc(C)c(NC(=O)/C(C#N)=C/c2cn(CC(=O)NCc3ccco3)c3ccccc23)c1	92	–	82	–	95	–	78	FLuc counter=89
SMILES	Mdm2-MdmX inh	T cruzi repl	CSC inhib	L major viab	Beta apoptosis	SKKanGAS inh	Mdm2-MdmX conf	others
COc1cccc(-c2nc3c(c(SCC(=O)N4CCOCC4)n2)Cc2c(CO)cnc(C)c2O3)c1	65	–	–	·	–	–	–	FLuc counter=71
COc1cccc(/C=N/NC(=O)CNC(=O)c2ccc3c(c2)OCCO3)c1O	–	–	–	–	–	–	·
COc1ccc(/C=N/NC(=S)Nc2cc(S(=O)(=O)N3CCOCC3)ccc2N2CCOCC2)cc1O	50.7	–	–	100.1	–	–	45.1	FLuc counter=83.3
O=C(CN1C(=O)NC(Cc2c[nH]c3ccccc23)C1=O)NCC(F)(F)F (stereo not given)	–	–	–	·	–	–	·
CCN1C(=O)C(CC(=O)Nc2ccc(F)cc2)N(Cc2cccs2)C1=S (stereo not given)	–	–	–	–	–	–	·
Cc1nn(Cc2c(Cl)cccc2Cl)c(Cl)c1/C=C/C(=O)OCC(=O)NCC(F)(F)F	79	–	–	–	–	–	–

Bioassay records as filed in PubChem.
